Source: the EternaBench riboswitch data

Test system: MS2 coat protein
Experiment: apparent Kd, MS2 coat protein; higher = weaker binding; RNA-MaP array; tryptophan 2.4 mM where present
Procedure, shortened: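 Designs were transcribed by stalled E. coli RNA polymerase on Illumina sequencing-chip clusters. They were titrated with SNAP-549-labelled MS2 coat protein from 0.7 or 1.5 nM, doubling to 3 µM, without and then with constant ligand. Buffer: 100 mM Tris-HCl pH 7.5, 80 mM KCl, 4 mM MgCl2, BSA, DTT, yeast tRNA, Tween-20. Green signal was normalised to red-channel RNA signal and control-cluster median Fmax. Apparent Kd is the median of filtered per-cluster binding-curve fits.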

[1] = designed as: ON switch for tryptophan, no ligand
[2] = ligand present: tryptophan, designed as: ON switch for tryptophan
[3] = designed as: OFF switch for tryptophan, no ligand
[4] = ligand present: tryptophan, designed as: OFF switch for tryptophan

**Q.** Which results are given for “UGUGUGUGACCAGGAAAUGGUCACACACAGCGAGGACCGGUACGGCCGCCACUCGGCCGUACAUGAGGAUCACCCAUGUCGGGUA”?
**A.** apparent Kd [1]: 674 nM; apparent Kd [2]: 741 nM

**Q.** For “AGCCGGAUUACGGCCGCCACUGUAGACGUGACGAAAGUCGCGUCAACAUGAGGAUCACCCAUGUACAGGACCGGGUGGUCAGGCG”, which “apparent Kd” value [1] is on record?
**A.** 173 nM

**Q.** And the “apparent Kd” value [2]?
**A.** 41.2 nM

**Q.** With “GUUUUGGGAUCGGCCGCCACUACAUGAGGAUCACCCAUGUGGACAAAUAGGGUUUUUAAGCUCGGUAGGACCGGGAUUCGAACAU” as the sequence, how does the “apparent Kd” value [3] read?
**A.** 18.1 nM

**Q.** And the “apparent Kd” value [4]?
**A.** 67.5 nM

**Q.** Which results are given for “ACCUGCGUUUGUUUCUUUCUGACGCAGGUUCGAGGACCGGUACGGCCGCCACUCGGACAUGAGGAUCACCCAUGUUUGAAAUGGG”?
**A.** apparent Kd [3]: 253 nM; apparent Kd [4]: 227 nM

**Q.** How did the “apparent Kd” value [1] turn out when “CUAUAUAUAGCGGCCGCCACUUACUCAUGAGGUAACAACAUGAGGAUCACCCAUGUUUGAGGAUCAAGGACCGGGCUAUAUAUAG” was run?
**A.** 28.2 nM

**Q.** What about the “apparent Kd” value [2] of the same sequence?
**A.** 16.7 nM

**Q.** How did the “apparent Kd” value [1] turn out when “UAUCUACAUGAAUAGGUUAUUCGAUUAUUUCGAGGACCGGUACGGCCGCCACUCGUUAACAUAUACAUGAGGAUCACCCAUGUUA” was run?
**A.** 16.9 nM

**Q.** And the “apparent Kd” value [2]?
**A.** 15.9 nM

**Q.** What does the source list for “AGUCACUCGAGGUGAUCUGACGAGUGGCAACGAGGACCGGUACGGCCGCCACUCGAAUAAACAUGAGGAUCACCCAUGUACAAAU”?
**A.** apparent Kd [1]: 213 nM; apparent Kd [2]: 196 nM

**Q.** How did the “apparent Kd” value [3] turn out when “GGAUAGGACACGGCCGCCACUGCCUAGGAUACUAGCAACAUUUGGGUACAUGAGGAUCACCCAUGUAGGACCGGGUGUCCUAUCG” was run?
**A.** 49.2 nM

**Q.** What about the “apparent Kd” value [4] of the same sequence?
**A.** 53.9 nM

**Q.** How did the “apparent Kd” value [3] turn out when “ACAUGUUGGUGGUAUCUACGAAGGCGGAAACGAGGACCGGUACGGCCGCCACUCGGCGACAUGAGGAUCACCCAUGUGGUUAAAA” was run?
**A.** 52.6 nM

**Q.** What about the “apparent Kd” value [4] of the same sequence?
**A.** 27.5 nM

**Q.** With “CUAUGUAUAUAUGCGAAAGCUACGUGUUGACGAGGACCGGUACGGCCGCCACUCGACAUGAGGAUCACCCAUGUAAUAUAUAUAG” as the sequence, how does the “apparent Kd” value [1] read?
**A.** 200 nM

**Q.** What about the “apparent Kd” value [2] of the same sequence?
**A.** 62.7 nM

**Q.** For “CACGCACGAUCGGCCGCCACUCAUGUAGCUUACAUGAGGAUCACCCAUGUAUUUUCUUUCUUUUAGAGGACCGGGAUCGUGCGUG”, which “apparent Kd” value [1] is on record?
**A.** 24.9 nM

**Q.** And the “apparent Kd” value [2]?
**A.** 16.5 nM

**Q.** With “GCAUCCUAGUCGGCCGCCACUGCAUGUAGGCAGUGCUGCUACAAACAUGAGGAUCACCCAUGUAGCAGGACCGGGACUAGGAUGC” as the sequence, how does the “apparent Kd” value [1] read?
**A.** 15 nM

**Q.** And the “apparent Kd” value [2]?
**A.** 13.1 nM

**Q.** Which results are given for “AGCCACUCGAGUGAUCCUCACGAGUGGCAACGAGGACCGGUACGGCCGCCACUCGAAUAACAUGAGGAUCACCCAUGUUUAUAAU”?
**A.** apparent Kd [1]: 93.2 nM; apparent Kd [2]: 96.2 nM

**Q.** What does the source list for “UAUAUAUAUCACGAACUGUGGUGUAUGUCUCGAGGACCGGUACGGCCGCCACUCGCGCGGCCUCACAUGAGGAUCACCCAUGUCC”?
**A.** apparent Kd [3]: 89.2 nM; apparent Kd [4]: 113 nM

**Q.** With “CGAAUAUAGACGGCCGCCACUCUACAAACAUGAGGAUCACCCAUGUUCACAUAGUGGAAACACAUGAGGACCGGGUCAUAGGCAU” as the sequence, how does the “apparent Kd” value [1] read?
**A.** 18.5 nM

**Q.** And the “apparent Kd” value [2]?
**A.** 14 nM

**Q.** How did the “apparent Kd” value [3] turn out when “CUAUAAGUACCGGUCCUCAGAUCCUCAUGACGAGGACCGGUACGGCCGCCACUCGAAACAUGAGGAUCACCCAUGUAAUAAUACC” was run?
**A.** 35.5 nM

**Q.** What about the “apparent Kd” value [4] of the same sequence?
**A.** 19.9 nM

**Q.** With “GUCCAAAGGUCGGCCGCCACUGUAGAGUGUGUUCUUUCACAUGAGGAUCACCCAUGUUGUUAUUAUAGGACCGGGAUUGUAGGAC” as the sequence, how does the “apparent Kd” value [3] read?
**A.** 20.4 nM

**Q.** And the “apparent Kd” value [4]?
**A.** 28.1 nM

**Q.** How did the “apparent Kd” value [1] turn out when “UUUAUUAUUGACUCGUUAUUGUUUUUGGAUCGAGGACCGGUACGGCCGCCACUCGUGAUAUACAUGAGGAUCACCCAUGUUAGCA” was run?
**A.** 14.9 nM

**Q.** What about the “apparent Kd” value [2] of the same sequence?
**A.** 12.8 nM

**Q.** For “AAUAAUAGGUGAUCCUGACGAGUGGCAUAACGAGGACCGGUACGGCCGCCACUCGAACAUGAGGAUCACCCAUGUAGCCACUCGA”, which “apparent Kd” value [1] is on record?
**A.** 312 nM

**Q.** And the “apparent Kd” value [2]?
**A.** 393 nM

**Q.** What does the source list for “UUGUGGCGCUCGGCCGCCACUCCGACAUGAGGAUCACCCAUGUUCUACAUGAGGAUCACCCAUGUGAGGACCGGGAGACACUUCC”?
**A.** apparent Kd [3]: 104 nM; apparent Kd [4]: 103 nM

**Q.** What does the source list for “CUAUAUUUAUCGGCCGCCACUUACUCAUGAGGUAACAACAUGAGGAUCACCCAUGUUUGAGGAUCAAGGACCGGGAUAAAUAUAG”?
**A.** apparent Kd [1]: 27.8 nM; apparent Kd [2]: 16.3 nM

**Q.** Which “apparent Kd” value [1] does the source give for “CUACAUUUGUAGAAACCGGUCAACAAUAAUCGAGGACCGGUACGGCCGCCACUCGAUGUGAAAUACACAUGAGGAUCACCCAUGU” here?
**A.** 15.9 nM

**Q.** What about the “apparent Kd” value [2] of the same sequence?
**A.** 16.9 nM

**Q.** Which “apparent Kd” value [1] does the source give for “AUAAAUAAGGCGGCCGCCACUAAUAUAUUAAUAUUUUAUAUCCGACAUGAGGAUCACCCAUGUGGUAGGACCGGGCCAAUAAUUA” here?
**A.** 26.2 nM

**Q.** What about the “apparent Kd” value [2] of the same sequence?
**A.** 25.8 nM

**Q.** For “CUACAUUUGUAGAAACCGGUCACCGUUACUCGAGGACCGGUACGGCCGCCACUCGUGUCACGUGAUACAUGAGGAUCACCCAUGU”, which “apparent Kd” value [1] is on record?
**A.** 37.4 nM

**Q.** And the “apparent Kd” value [2]?
**A.** 31.3 nM

**Q.** “AUCUUUGGCGAUCUGGGAAAACCAGAUCGACGAGGACCGGUACGGCCGCCACUCGUGUAUAAUAUACAUGAGGAUCACCCAUGUA” was tested. Which “apparent Kd” value [1] did it give?
**A.** 47.5 nM

**Q.** What about the “apparent Kd” value [2] of the same sequence?
**A.** 30.5 nM

**Q.** For “UCGUUUUAGUCGGCCGCCACUGUAUGCAUGUUUAACAUGAGGAUCACCCAUGUCCCGUACUAUAACAGGACCGGGACGUAAUAGA”, which “apparent Kd” value [1] is on record?
**A.** 168 nM

**Q.** What about the “apparent Kd” value [2] of the same sequence?
**A.** 100 nM

**Q.** How did the “apparent Kd” value [3] turn out when “AGAUUCGACACGGCCGCCACUCGUGGUGGAUUACCUAGUGUCGAACAUGAGGAUCACCCAUGUACGAGGACCGGGUGUUGAGUCU” was run?
**A.** 75 nM

**Q.** And the “apparent Kd” value [4]?
**A.** 200 nM

**Q.** “UCGUUAUGGUCGGCCGCCACUCGCGGAGAGCAUAGCUCAAACAUGAGGAUCACCCAUGUAUCAUGGAGGACCGGGACCAUAACGU” was tested. Which “apparent Kd” value [1] did it give?
**A.** 31.9 nM

**Q.** What about the “apparent Kd” value [2] of the same sequence?
**A.** 14 nM

**Q.** For “GUUUAAAGGUCGGCCGCCACUGUAGGAUGUGUUCUUUCACAUGAGGAUCACCCAUGUUGUUAUUAUAGGACCGGGAUUUUAGGAC”, which “apparent Kd” value [3] is on record?
**A.** 27.1 nM

**Q.** And the “apparent Kd” value [4]?
**A.** 22.4 nM

**Q.** For “UUCACAUGAUCUGAAUAUACAGAAAAGAAACGAGGACCGGUACGGCCGCCACUCGUGCCGGAAACAUGAGGAUCACCCAUGUGUU”, which “apparent Kd” value [3] is on record?
**A.** 24.2 nM

**Q.** What about the “apparent Kd” value [4] of the same sequence?
**A.** 22 nM

**Q.** Which results are given for “UUAGUAACGACGGCCGCCACUGGAUAUGAACAUGAGGAUCACCCAUGUAGAGAUCCUAGAAUAAACAGGACCGGGUCUGAUAAUA”?
**A.** apparent Kd [3]: 17.2 nM; apparent Kd [4]: 53.4 nM

**Q.** What does the source list for “AACAUGAGGAUCACCCAUGUUCUCGUGUACCGAGGACCGGUACGGCCGCCACUCGGUUCUCGCGAGGAUGGUCAAAGACUAUCCA”?
**A.** apparent Kd [1]: 19.1 nM; apparent Kd [2]: 16 nM

**Q.** How did the “apparent Kd” value [3] turn out when “GUGUUAUGGUCGGCCGCCACUCUGACAUGAGGAUCACCCAUGUUGUACAUGAGGAUCACCCAUGUGAGGACCGGGACACGUGCGA” was run?
**A.** 401 nM

**Q.** What about the “apparent Kd” value [4] of the same sequence?
**A.** 442 nM

**Q.** Which “apparent Kd” value [1] does the source give for “GCAUCCUAGUCGGCCGCCACUGCACGAUCAGUGGCAGAUCGUCAACAUGAGGAUCACCCAUGUAGCAGGACCGGGACUAGGAUGC” here?
**A.** 17.6 nM

**Q.** What about the “apparent Kd” value [2] of the same sequence?
**A.** 24.6 nM

**Q.** Which results are given for “CGAUAUAUAGCGGCCGCCACUUACUCAUGAGGUAACAACAUGAGGAUCACCCAUGUUUGAGGAUCAAGGACCGGGCUAUGUAUCG”?
**A.** apparent Kd [1]: 27.4 nM; apparent Kd [2]: 18 nM

**Q.** What does the source list for “CGCCACAUGAGGAUCACCCAUGUCUUGGCGCGAGGACCGGUACGGCCGCCACUCGCGUUUCAGUGAGCGCAUGCGUCCUUGGUAU”?
**A.** apparent Kd [3]: 18.3 nM; apparent Kd [4]: 26.1 nM

**Q.** Which “apparent Kd” value [3] does the source give for “GAUAUGGAAACAUGUCAGAUCCUUACCGGUCGAGGACCGGUACGGCCGCCACUCGGAAAUAUUGUACAUGAGGAUCACCCAUGUA” here?
**A.** 13.7 nM

**Q.** What about the “apparent Kd” value [4] of the same sequence?
**A.** 14.5 nM

**Q.** With “CAUAUAUAAGCGGCCGCCACUUACUCAUGAGGUAACAACAUGAGGAUCACCCAUGUUUGAGGAUCAAGGACCGGGCUUAUAUAUG” as the sequence, how does the “apparent Kd” value [1] read?
**A.** 28.3 nM

**Q.** And the “apparent Kd” value [2]?
**A.** 18.3 nM
